Key:
Homo sapiens = organism: Homo sapiens; assay: Selectivity index, ratio of IC50 for human recombinant microsomal MAOA to IC50 for human recombinant microsomal MAOB
[1] = biological target: T1, Amine oxidase [flavin-containing] A (Homo sapiens, UniProt P21397); assay: Inhibition of human recombinant microsomal MAOA expressed in baculovirus infected BTI-TN-5B1- 4 cells using p-tyramine as substrate assessed as decrease in H2O2 production at 100 uM after 15 mins by amplex red-based fluorescence assay; settings: 0.25 h
T1 sequence (P21397 whole entry): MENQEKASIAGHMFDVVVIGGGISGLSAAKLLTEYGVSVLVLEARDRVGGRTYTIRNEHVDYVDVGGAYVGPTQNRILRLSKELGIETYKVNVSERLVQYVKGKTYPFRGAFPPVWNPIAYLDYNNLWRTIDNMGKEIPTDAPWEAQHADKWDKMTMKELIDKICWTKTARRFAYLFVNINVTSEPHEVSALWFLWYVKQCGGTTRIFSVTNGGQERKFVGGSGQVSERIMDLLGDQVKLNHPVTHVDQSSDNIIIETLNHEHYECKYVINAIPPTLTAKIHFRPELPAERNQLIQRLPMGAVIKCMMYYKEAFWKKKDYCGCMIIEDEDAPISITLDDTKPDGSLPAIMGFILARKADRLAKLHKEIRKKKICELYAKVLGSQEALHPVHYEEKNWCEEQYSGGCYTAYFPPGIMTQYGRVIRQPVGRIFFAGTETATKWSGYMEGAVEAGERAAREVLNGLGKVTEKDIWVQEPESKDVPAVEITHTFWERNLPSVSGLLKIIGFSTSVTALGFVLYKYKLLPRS

[2] = biological target: T2, Amine oxidase [flavin-containing] B (Homo sapiens, UniProt P27338); assay: biochemical; assay type: cell-based
T2 sequence (P27338 whole entry): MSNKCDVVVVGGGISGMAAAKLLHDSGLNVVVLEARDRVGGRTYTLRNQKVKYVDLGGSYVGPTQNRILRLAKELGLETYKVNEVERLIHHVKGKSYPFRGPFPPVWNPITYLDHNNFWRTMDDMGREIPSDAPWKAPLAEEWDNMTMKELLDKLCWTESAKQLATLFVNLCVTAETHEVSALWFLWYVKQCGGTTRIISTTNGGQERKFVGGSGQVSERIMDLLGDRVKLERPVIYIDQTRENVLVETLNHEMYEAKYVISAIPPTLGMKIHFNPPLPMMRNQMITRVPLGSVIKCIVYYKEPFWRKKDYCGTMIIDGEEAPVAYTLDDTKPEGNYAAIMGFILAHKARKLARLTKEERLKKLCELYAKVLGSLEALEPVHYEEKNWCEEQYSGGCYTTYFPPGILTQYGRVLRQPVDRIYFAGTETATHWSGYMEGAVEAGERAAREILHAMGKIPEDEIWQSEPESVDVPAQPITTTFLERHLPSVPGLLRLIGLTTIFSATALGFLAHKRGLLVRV

[3] = biological target: T2, Amine oxidase [flavin-containing] B; assay: Reversible inhibition of human recombinant microsomal MAOB expressed in baculovirus infected BTI-TN-5B1- 4 cells assessed as decrease in H2O2 production at 40 nM after 15 mins by amplex red-based fluorescence assay; settings: 0.25 h, 0.04 µM
[4] = biological target: T2, Amine oxidase [flavin-containing] B; assay: Noncompetitive inhibition of human recombinant microsomal MAOB expressed in baculovirus infected BTI-TN-5B1- 4 cells using p-tyramine as substrate assessed as decrease in H2O2 production by Lineweaver-Burk plot analysis
How it was run: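 Substrate-dependent kinetic experiments on hMAO-B. Inhibition mode was read from Lineweaver-Burk plots, and Ki was calculated from the corresponding Dixon plots.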

[5] = biological target: T2, Amine oxidase [flavin-containing] B; assay: Binding affinity to human recombinant microsomal MAOB expressed in baculovirus infected BTI-TN-5B1- 4 cells assessed as decrease in H2O2 production at 12.5 nM after 15 mins by amplex red-based fluorescence assay; settings: 0.25 h, 0.0125 µM
[6] = biological target: T2, Amine oxidase [flavin-containing] B; assay: Reversible inhibition of human recombinant microsomal MAOB expressed in baculovirus infected BTI-TN-5B1- 4 cells assessed as decrease in H2O2 production at 12.5 nM after 60 mins by amplex red-based fluorescence assay; settings: 1 h, 0.0125 µM

Row | Structure (SMILES) | Ratio IC50 (Homo sapiens) | inhibition (INH) [1] | IC50 [2] [µM] | inhibition (INH) [3] | Ki [4] [µM] | Activity [5] | inhibition (INH) [6]
1 | Cc1ccc2occ(C(=O)Nc3ccccc3)c(=O)c2c1 | > 4680 | Not Active | 0.0214 | – | – | – | –
2 | C[C@H](NCc1ccc(OCc2cccc(F)c2)cc1)C(N)=O [SAFINAMIDE] | – | Not Active | – | Active | – | – | –
3 | Cc1cccc(NC(=O)c2coc3ccc(C)cc3c2=O)c1 | > 5850 | Not Active | 0.0171 | – | – | – | –
4 | COc1ccc2occ(C(=O)Nc3ccccc3)c(=O)c2c1 | > 2390 | Not Active | 0.0418 | – | – | – | –
5 | Cc1cccc(NC(=O)c2cc3cc(C)ccc3oc2=O)c1 | > 13300 | Not Active | 0.00752 | – | – | – | –
6 | COc1ccc2occ(C(=O)Nc3cccc(Cl)c3)c(=O)c2c1 | > 25400 | Not Active | 0.00394 | – | – | – | –
7 | COc1ccc2occ(C(=O)Nc3cccc(C)c3)c(=O)c2c1 | > 4590 | Not Active | 0.0218 | – | – | – | –
8 | Cc1ccc(NC(=O)c2coc3ccc(C)cc3c2=O)cc1 | > 660 | Not Active | 0.152 | – | – | – | –
9 | Cc1ccc2occ(C(=O)Nc3ccc(O)cc3)c(=O)c2c1 | > 195 | Not Active | 0.513 | – | – | – | –
10 | COc1ccc2occ(C(=O)Nc3cccc(O)c3)c(=O)c2c1 | > 881 | Not Active | 0.113 | – | – | – | –
11 | Cc1ccc2oc(=O)c(C(=O)Nc3cccc(O)c3)cc2c1 | > 2200 | Not Active | 0.0454 | – | – | – | –
12 | Cc1ccc2occ(C(=O)Nc3cccc(Cl)c3)c(=O)c2c1 | > 23800 | Not Active | 0.0042 | – | 0.00269 | Active | Active
13 | Cc1ccc2occ(C(=O)Nc3cccc(O)c3)c(=O)c2c1 | > 1280 | Not Active | 0.0782 | – | – | – | –

Results, then the molecule that gave them:

Row | Ratio IC50 (Homo sapiens) | inhibition (INH) [1] | IC50 [2] [µM] | inhibition (INH) [3] | Ki [4] [µM] | Activity [5] | inhibition (INH) [6] | Structure (SMILES)
14 | > 9030 | Not Active | 0.0111 | – | – | – | – | Cc1ccc2oc(=O)c(C(=O)Nc3ccc(Cl)cc3)cc2c1
15 | > 5150 | Not Active | 0.0194 | – | – | – | – | COc1ccc2oc(=O)c(C(=O)Nc3ccc(C)cc3)cc2c1
16 | > 161 | Not Active | 0.622 | – | – | – | – | Cc1ccc2oc(=O)c(C(=O)Nc3ccc(O)cc3)cc2c1
17 | > 2200 | Not Active | 0.0454 | – | – | – | – | Cc1ccc2occ(C(=O)Nc3ccc(Cl)cc3)c(=O)c2c1
18 | > 447 | Not Active | 0.229 | – | – | – | – | COc1ccc2oc(=O)c(C(=O)Nc3cccc(O)c3)cc2c1
19 | > 2120 | Not Active | 0.0472 | – | – | – | – | COc1ccc2oc(=O)c(C(=O)Nc3cccc(C)c3)cc2c1
20 | > 148 | Not Active | 0.674 | – | – | – | – | COc1ccc2occ(C(=O)Nc3ccc(O)cc3)c(=O)c2c1
21 | – | Not Active | – | – | – | – | – | COc1ccc2oc(=O)c(C(=O)Nc3ccc(O)cc3)cc2c1
22 | > 11100 | Not Active | 0.00903 | – | – | – | – | COc1ccc2oc(=O)c(C(=O)Nc3cccc(Cl)c3)cc2c1
23 | > 5290 | Not Active | 0.0189 | – | – | – | – | COc1ccc2oc(=O)c(C(=O)Nc3ccc(Cl)cc3)cc2c1
24 | > 474 | Not Active | 0.211 | – | – | – | – | COc1ccc2occ(C(=O)Nc3ccc(C)cc3)c(=O)c2c1
25 | > 9700 | Not Active | 0.0103 | – | – | – | – | COc1ccc2occ(C(=O)Nc3ccc(Cl)cc3)c(=O)c2c1
26 | > 19700 | Not Active | 0.00507 | – | 0.00117 | Active | Active | Cc1ccc2oc(=O)c(C(=O)Nc3cccc(Cl)c3)cc2c1
27 | > 6530 | Not Active | 0.0153 | – | – | – | – | Cc1ccc2oc(=O)c(C(=O)Nc3ccccc3)cc2c1
28 | > 7190 | Not Active | 0.0139 | – | – | – | – | Cc1ccc(NC(=O)c2cc3cc(C)ccc3oc2=O)cc1
29 | > 16800 | Not Active | 0.00595 | – | – | – | – | COc1ccc2oc(=O)c(C(=O)Nc3ccccc3)cc2c1
